This is an account of results in ChEMBL document CHEMBL1649569, “oqxAB encoding a multidrug efflux pump in human clinical isolates of Enterobacteriaceae” (2009).

For experiment [1], the system named is Klebsiella pneumoniae. The experiment in a line: Antibacterial activity against Klebsiella pneumoniae isolate 4-38 harboring aac(6')Ib-cr gene by Etest method.
Experiment [2] has as its system Klebsiella pneumoniae. The experiment in a line: Antibacterial activity against Klebsiella pneumoniae isolate 4-13 harboring aac(6')Ib-cr gene by Etest method.
Experiment [3] deals with Escherichia coli. The experiment in a line: Antibacterial activity against Escherichia coli isolate 5-59 harboring qepA gene by Etest method.
For experiment [4], the system named is Klebsiella pneumoniae. The experiment in a line: Antibacterial activity against Klebsiella pneumoniae isolate 4-39 by Etest method.
The test system of experiment [5] is Escherichia coli. The experiment in a line: Antibacterial activity against Escherichia coli isolate 4-78 by Etest method.
Experiment [6] deals with Klebsiella pneumoniae. The experiment in a line: Antibacterial activity against Klebsiella pneumoniae isolate 3-45 by Etest method.
The subject of experiment [7] is Klebsiella pneumoniae. Kind of experiment: Antibacterial activity against Klebsiella pneumoniae isolate 2-54 by Etest method.
Experiment [8] deals with Klebsiella pneumoniae. The experiment in a line: Antibacterial activity against Klebsiella pneumoniae isolate 6-49 by Etest method.
Experiment [9] deals with Escherichia coli. The experiment in a line: Antibacterial activity against Escherichia coli isolate 5-56 by Etest method.
Experiment [10] relates to Escherichia coli. The experiment in a line: Antibacterial activity against Escherichia coli isolate 4-69 by Etest method.
In experiment [11] the test system is Klebsiella pneumoniae. The experiment in a line: Antibacterial activity against Klebsiella pneumoniae isolate 5-22 by Etest method.
Experiment [12] relates to Klebsiella pneumoniae. Kind of experiment: Antibacterial activity against Klebsiella pneumoniae isolate 5-80 by Etest method.
Experiment [13] relates to Escherichia coli. The experiment in a line: Antibacterial activity against Escherichia coli isolate 1-12 by Etest method.
The subject of experiment [14] is Klebsiella pneumoniae. The experiment in a line: Antibacterial activity against Klebsiella pneumoniae isolate 2-54 by broth dilution method. Type of experiment: functional. Summed up:
(§1)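 Clinical isolates tested by broth dilution in LB broth, with the MIC read as the end-point.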

Experiment [15] deals with Escherichia coli. Kind of experiment: Antibacterial activity against Escherichia coli isolate 1-12 by broth dilution method. Type of experiment: functional. In short, it runs like this: as §1
The subject of experiment [16] is Enterobacter cloacae. The experiment in a line: Antibacterial activity against Enterobacter cloacae isolate 6-4 by broth dilution method. It counts as functional. In short, it runs like this: as §1
Experiment [17] concerns Escherichia coli. The experiment in a line: Antibacterial activity against azide-resistant Escherichia coli J53 by broth dilution method.
The test system of experiment [18] is Klebsiella pneumoniae. Kind of experiment: Antibacterial activity against Klebsiella pneumoniae isolate 4-13 harboring aac(6')Ib-cr gene by broth dilution method. Type of experiment: functional. Summed up:
(§2)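 MIC by broth dilution in LB broth against human clinical Enterobacteriaceae isolates, with strains characterised by PCR for oqxA/oqxB and other plasmid-mediated quinolone resistance genes.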

In experiment [19] the test system is Klebsiella pneumoniae. Kind of experiment: Antibacterial activity against Klebsiella pneumoniae isolate 5-80 by broth dilution method. Type of experiment: functional. In short, it runs like this:
as §1

Experiment [20] deals with Klebsiella pneumoniae. The experiment in a line: Antibacterial activity against Klebsiella pneumoniae isolate 3-51 by broth dilution method. It counts as functional. In short, it runs like this: as §1
For experiment [21], the system named is Escherichia coli. The experiment in a line: Antibacterial activity against Escherichia coli isolate 5-59 harboring qepA gene by broth dilution method. Type of experiment: functional. In short, it runs like this:
as §2

Experiment [22] concerns Enterobacter cloacae. The experiment in a line: Antibacterial activity against Enterobacter cloacae isolate 1-40 by broth dilution method. It counts as functional. In short, it runs like this:
as §1

Experiment [23] relates to Klebsiella pneumoniae. The experiment in a line: Antibacterial activity against Klebsiella pneumoniae isolate 1-68 by broth dilution method. It counts as functional. Summed up:
as §1

In experiment [24] the test system is Klebsiella pneumoniae. The experiment in a line: Antibacterial activity against Klebsiella pneumoniae isolate 4-38 harboring aac(6')Ib-cr gene by broth dilution method. It counts as functional. In short, it runs like this: as §2
Experiment [25] concerns Escherichia coli. The experiment in a line: Antibacterial activity against Escherichia coli isolate 5-56 by broth dilution method. It counts as functional. In short, it runs like this: as §2
Experiment [26] has as its system Klebsiella pneumoniae. Kind of experiment: Antibacterial activity against Klebsiella pneumoniae isolate 3-45 by broth dilution method. Type of experiment: functional. In short, it runs like this:
as §1

The test system of experiment [27] is Enterobacter cloacae. The experiment in a line: Antibacterial activity against Enterobacter cloacae isolate 1-26 by broth dilution method. It counts as functional. In short, it runs like this: as §1
For experiment [28], the system named is Enterobacter cloacae. The experiment in a line: Antibacterial activity against Enterobacter cloacae isolate 1-3 by broth dilution method. It counts as functional. Summed up:
as §1

Experiment [29] concerns Escherichia coli. Kind of experiment: Antibacterial activity against Escherichia coli isolate 5-65 by broth dilution method. It counts as functional. Summed up:
as §2

Experiment [30] deals with Klebsiella pneumoniae. Kind of experiment: Antibacterial activity against Klebsiella pneumoniae isolate 6-49 by broth dilution method. It counts as functional. Summed up:
as §1

For experiment [31], the system named is Klebsiella pneumoniae. Kind of experiment: Antibacterial activity against Klebsiella pneumoniae isolate 5-22 by broth dilution method. Type of experiment: functional. In short, it runs like this:
as §1

The subject of experiment [32] is Enterobacter cloacae. Kind of experiment: Antibacterial activity against Enterobacter cloacae isolate 1-39 by broth dilution method. It counts as functional. Summed up: as §1
Experiment [33] deals with Klebsiella pneumoniae. The experiment in a line: Antibacterial activity against Klebsiella pneumoniae isolate 4-39 by broth dilution method. Type of experiment: functional. In short, it runs like this:
as §1

In experiment [34] the test system is Escherichia coli. Kind of experiment: Antibacterial activity against Escherichia coli ATCC 25922 by broth dilution method. Type of experiment: functional.
The test system of experiment [35] is Escherichia coli. Kind of experiment: Antibacterial activity against Escherichia coli isolate 4-78 by broth dilution method. Type of experiment: functional. In short, it runs like this: as §2
Experiment [36] has as its system Escherichia coli. The experiment in a line: Antibacterial activity against Escherichia coli isolate 4-69 by broth dilution method. Type of experiment: functional. In short, it runs like this:
as §2

The test system of experiment [37] is Escherichia coli. Kind of experiment: Antibacterial activity against Escherichia coli isolate 4-67 by broth dilution method. It counts as functional. In short, it runs like this: as §2
In experiment [38] the test system is Enterobacter cloacae. Kind of experiment: Antibacterial activity against Enterobacter cloacae isolate 4-11 by broth dilution method. It counts as functional. In short, it runs like this: as §1

In brackets after ≈: the same amount, converted by molar mass.

`O=C(O)c1cn(C2CC2)c2cc(N3CCNCC3)c(F)cc2c1=O` [CIPROFLOXACIN]: the MIC with Klebsiella pneumoniae [1] was above 32 µg/mL; in the experiment with Klebsiella pneumoniae [2], above 32 µg/mL; in the experiment on Escherichia coli [3], above 32 µg/mL; against Klebsiella pneumoniae [4] it was 0.064 µg/mL (≈ 0.193 µM); against Escherichia coli [5] it was above 32 µg/mL; with Klebsiella pneumoniae [6], 0.023 µg/mL (≈ 0.0694 µM). Also, the MIC in the experiment on Klebsiella pneumoniae [7] was 0.023 µg/mL (≈ 0.0694 µM); in the experiment on Klebsiella pneumoniae [8], above 32 µg/mL; against Escherichia coli [9], above 32 µg/mL; against Escherichia coli [10], above 32 µg/mL; against Klebsiella pneumoniae [11] it was 0.064 µg/mL (≈ 0.193 µM); with Klebsiella pneumoniae [12], 3 µg/mL (≈ 9.05 µM). In the experiment with Escherichia coli [13], this compound had an MIC above 32 µg/mL.
Turning to `Cc1c(C(=O)NCCO)[n+]([O-])c2ccccc2[n+]1[O-]` [OLAQUINDOX], the minimal inhibitory concentration (MIC) against Klebsiella pneumoniae [14] is 8 µg/mL (≈ 30.4 µM); in the experiment on Escherichia coli [15], 256 µg/mL (≈ 972 µM); in the experiment with Enterobacter cloacae [16], 16 µg/mL (≈ 60.8 µM); in the experiment on Escherichia coli [17] it was 8 µg/mL (≈ 30.4 µM); against Klebsiella pneumoniae [18] it was above 256 µg/mL; in the experiment with Klebsiella pneumoniae [19], above 256 µg/mL. The minimum inhibitory concentration (MIC) in the experiment on Klebsiella pneumoniae [20] is 16 µg/mL (≈ 60.8 µM); against Escherichia coli [21], 16 µg/mL (≈ 60.8 µM); in the experiment with Enterobacter cloacae [22], 128 µg/mL (≈ 486 µM); against Klebsiella pneumoniae [23], 8 µg/mL (≈ 30.4 µM); in the experiment on Klebsiella pneumoniae [24], above 256 µg/mL; against Escherichia coli [25] it was 16 µg/mL (≈ 60.8 µM). For the same compound, the MIC against Klebsiella pneumoniae [26] was 16 µg/mL (≈ 60.8 µM); against Enterobacter cloacae [27], 128 µg/mL (≈ 486 µM); in the experiment with Enterobacter cloacae [28], 64 µg/mL (≈ 243 µM); in the experiment on Escherichia coli [29] it was 16 µg/mL (≈ 60.8 µM); in the experiment on Klebsiella pneumoniae [30], above 256 µg/mL; in the experiment with Klebsiella pneumoniae [31] it was 8 µg/mL (≈ 30.4 µM). Moreover, the minimum inhibitory concentration (MIC) amounted to 128 µg/mL (≈ 486 µM) with Enterobacter cloacae [32]; 16 µg/mL (≈ 60.8 µM) with Klebsiella pneumoniae [33]; 8 µg/mL (≈ 30.4 µM) with Escherichia coli [34]; 16 µg/mL (≈ 60.8 µM) with Escherichia coli [35]; 16 µg/mL (≈ 60.8 µM) in the experiment on Escherichia coli [36]; 16 µg/mL (≈ 60.8 µM) against Escherichia coli [37]. In the experiment on Enterobacter cloacae [38], this compound had an MIC of 32 µg/mL (≈ 122 µM).
